# According to ChEMBL document CHEMBL3259728, “Design, synthesis and biological evaluation of some novel substituted quinazolines as antitumor agents” (2014):
# Legend:
# Type in all cases: functional
# [1] = Growth inhibition of human EKVX cells at 10 uM after 48 hrs by SRB assay; conditions: read-out: GI
# In short: (§1)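 NCI-60 primary one-dose screen run at the US NCI, with human tumour lines from nine cancer types. Compound added once at 10^-5 M, followed by 48 h incubation. End point was sulforhodamine B protein staining read spectrophotometrically. Result given as percent growth of treated cells against untreated controls, reported as % growth inhibition.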
# K562 [2] = assay: Growth inhibition of human K562 cells assessed as cell growth at 10^-7 M after 48 hrs by SRB assay; conditions: K562, 48 h, read-out: Activity
# [3] = Growth inhibition of human LOXIMVI cells at 10 uM after 48 hrs by SRB assay; conditions: LOX IMVI, read-out: GI; in short: as §1
# SR = assay: Growth inhibition of human SR cells at 10 uM after 48 hrs by SRB assay; conditions: read-out: GI; in short: as §1
# SNB-19 = assay: Growth inhibition of human SNB19 cells at 10 uM after 48 hrs by SRB assay; conditions: SNB-19, 48 h, read-out: GI; in short: as §1
# [4] = Growth inhibition of human UACC257 cells at 10 uM after 48 hrs by SRB assay; conditions: UACC-257, 48 h, read-out: GI; in short: as §1
# [5] = Growth inhibition of human OVCAR4 cells at 10 uM after 48 hrs by SRB assay; conditions: OVCAR-4, 48 h, read-out: GI; in short: as §1
# [6] = Growth inhibition of human HCC2998 cells at 10 uM after 48 hrs by SRB assay; conditions: HCC 2998, 48 h, read-out: GI; in short: as §1
# [7] = Growth inhibition of human SF539 cells at 10 uM after 48 hrs by SRB assay; conditions: SF-539, 48 h, read-out: GI; in short: as §1
# A549 = assay: Growth inhibition of human A549 cells at 10 uM after 48 hrs by SRB assay; conditions: A549, 48 h, read-out: GI
# In short: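 NCI primary one-dose screen. A single concentration of 10^-5 M was added to the cell culture, followed by 48 h incubation and an SRB protein-dye endpoint read spectrophotometrically. Results are growth percentage relative to untreated control cells, reported as % growth inhibition.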
# [8] = Growth inhibition of human OVCAR8 cells assessed as cell growth at 10^-6 M after 48 hrs by SRB assay; conditions: OVCAR-8, 48 h, read-out: Activity
# MDA-MB-231 = assay: Growth inhibition of human MDA-MB-231 cells at 10 uM after 48 hrs by SRB assay; conditions: MDA-MB-231, 48 h, read-out: GI; in short: as §1
# NCI-H226 = assay: Growth inhibition of human NCI-H226 cells at 10 uM after 48 hrs by SRB assay; conditions: NCI-H226, 48 h, read-out: GI; in short: as §1
# [9] = Growth inhibition of human RXF393 cells at 10 uM after 48 hrs by SRB assay; conditions: RXF 393, 48 h, read-out: GI; in short: as §1
# HT-29 = assay: Growth inhibition of human HT-29 cells assessed as cell growth at 10^-6 M after 48 hrs by SRB assay; conditions: HT-29, 48 h, read-out: Activity
# U-251 = assay: Cytotoxicity against human U251 cells after 48 hrs by SRB assay; conditions: U-251, 48 h
# In short: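 NCI 60-cell-line panel, 48 h continuous exposure to five 10-fold dilutions from 10^-4 to 10^-8 M. SRB protein staining was read spectrophotometrically, with time-zero, untreated-control and treated absorbances. GI50, TGI and LC50 were derived from the percentage-growth formulas. Values outside the tested range are expressed as more or less than the maximum or minimum concentration.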
# [10] = Growth inhibition of human MOLT4 cells at 10 uM after 48 hrs by SRB assay; conditions: MOLT-4, 48 h, read-out: GI; in short: as §1
# NCI-H322M = assay: Growth inhibition of human NCI-H322M cells at 10 uM after 48 hrs by SRB assay; conditions: read-out: GI; in short: as §1
# [11] = Growth inhibition of human HCT15 cells assessed as cell growth at 10^-7 M after 48 hrs by SRB assay; conditions: HCT-15, 48 h, read-out: Activity
# K562 [12] = assay: Growth inhibition of human K562 cells at 10 uM after 48 hrs by SRB assay; conditions: K562, 48 h, read-out: GI; in short: as §1
# COLO 205 = assay: Growth inhibition of human COLO205 cells assessed as cell growth at 10^-8 M after 48 hrs by SRB assay; conditions: COLO 205, 48 h, read-out: Activity
# In short: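 Five-dose NCI panel protocol. Each dose (10^-4 to 10^-8 M, 10-fold steps) was given as 48 h continuous exposure, and protein was measured by SRB staining. Percentage growth at each level is [(Ti−Tz)/(C−Tz)]×100, where Tz is time-zero absorbance and C is untreated control.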
# SK-OV-3 = assay: Growth inhibition of human SKOV3 cells at 10 uM after 48 hrs by SRB assay; conditions: SK-OV-3, 48 h, read-out: GI; in short: as §1
# HL-60(TB) = assay: Growth inhibition of human HL-60(TB) cells at 10 uM after 48 hrs by SRB assay; conditions: HL-60, 48 h, read-out: GI
# In short: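 NCI 60-cell-line primary screen: compound added at single concentration 10^-5 M, cultures incubated 48 h; end point by sulforhodamine B protein staining read spectrophotometrically; result given as growth percentage of treated versus untreated control cells, reported as % growth inhibition.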
# MDA-MB-468 [13] = assay: Growth inhibition of human MDA-MB-468 cells assessed as cell growth at 10^-5 M after 48 hrs by SRB assay; conditions: MDA-MB-468, 48 h, read-out: Activity
# IGROV-1 = assay: Growth inhibition of human IGROV1 cells at 10 uM after 48 hrs by SRB assay; conditions: IGROV-1, 48 h, read-out: GI; in short: as §1
# SK-MEL-5 = assay: Growth inhibition of human SK-MEL-5 cells at 10 uM after 48 hrs by SRB assay; conditions: SK-MEL-5, 48 h, read-out: GI; in short: as §1
# T47D = assay: Growth inhibition of human T47D cells assessed as cell growth at 10^-6 M after 48 hrs by SRB assay; conditions: read-out: Activity
# MDA-MB-468 [14] = assay: Growth inhibition of human MDA-MB-468 cells assessed as cell growth at 10 uM after 48 hrs by SRB assay; conditions: MDA-MB-468, 48 h, read-out: GI; in short: as §1
SMILES,inhibition of growth at 10 µM [1] [%],inhibition of growth at 10 µM [3] [%],inhibition of growth at 10 µM (SR) [%],inhibition of growth at 10 µM (SNB-19) [%],inhibition of growth at 10 µM [4] [%],inhibition of growth at 10 µM [5] [%],inhibition of growth at 10 µM [6] [%],inhibition of growth at 10 µM [7] [%],inhibition of growth at 10 µM (A549) [%],inhibition of growth at 10 µM (MDA-MB-231) [%],inhibition of growth at 10 µM (NCI-H226) [%],inhibition of growth at 10 µM [9] [%],inhibition of growth at 10 µM [10] [%],inhibition of growth at 10 µM (NCI-H322M) [%],inhibition of growth at 10 µM (K562 [12]) [%],inhibition of growth at 10 µM (SK-OV-3) [%],inhibition of growth at 10 µM (HL-60(TB)) [%],inhibition of growth at 10 µM (IGROV-1) [%],inhibition of growth at 10 µM (SK-MEL-5) [%],also measured
Cc1ccc(-c2nc3ccc(Cl)cc3c(=O)n2/N=C/c2ccccc2)cc1,40,11,20,25,< 10,86,< 10,22,87,41,14,< 10,18,24,< 10,64,26,43,< 10,growth at 0.1 µM (K562 [2]): 97%; growth at 1 µM [8]: 89%; growth at 1 µM (HT-29): 94%; GI50 (U-251; read-out: GI50): 5.05 µM; CC50 (U-251; read-out: LC50 (the source's name)): > 100 µM; TGI (U-251; read-out: TGI): > 100 µM; GI50 (U-251; read-out: pGI50 (converted)): 5.01 µM; CC50 (U-251; read-out: pLC50 (the source's name) (converted)): > 100 µM; TGI (U-251; read-out: pTGI): > 100 µM; growth at 0.1 µM [11]: 92%; growth at 0.01 µM (COLO 205): 103%; growth at 10 µM (MDA-MB-468 [13]): 65%; growth at 1 µM (T47D): 100%
Cc1ccc(-c2nc3ccc(Cl)cc3c3nnc(S)n23)cc1,11,< 10,< 10,< 10,33,< 10,< 10,< 10,11,16,27,< 10,13,< 10,11,< 10,< 10,< 10,12,inhibition of growth at 10 µM (MDA-MB-468 [14]): < 10%
